Among the data in ChEMBL document CHEMBL1151846, “Cytotoxic constituents of chinese propolis” (J Nat Prod, 2009) are IC50 values, retold here.

Some results are limits rather than exact numbers.

In this assay the test system is HeLa. Nature of the assay: Cytotoxicity against human HeLa cells by MTT assay. It counts as functional, cell-based. Summed up:
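HeLa human cervical cancer cells were tested by MTT viability assay, following a previously published protocol. Doxorubicin was run as the reference cytotoxic control. Values are reported as IC50 in µM.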
Background: Tetrazolium assays rely on reduction of a dye to a coloured formazan, in cell work by metabolically active cells.
The compound `COc1cc(O)cc2c1C(=O)C(O)C(c1ccccc1)O2` (configuration not stated) yielded an IC50 of at least 10 µM. The compound `COc1cc(O)c(C(=O)/C=C/c2ccccc2)c2c1C[C@H](O)[C@@H](c1cc(O)cc(O)c1)O2` had a half-inhibitory concentration (IC50) of 7.3 µM. In turn, `COc1cc(C2Oc3c(c(OC)cc(O)c3C(=O)/C=C/c3ccccc3)CC2O)ccc1O` (configuration not stated) came in with a concentration for half-maximal inhibition (IC50) of 6.4 µM. In the case of `COc1cc(O)c(C(=O)/C=C/c2ccccc2)c2c1C[C@@H](O)[C@H](c1cc(O)cc(O)c1)O2` it was 7.1 µM; in that of `O=c1cc(-c2ccc(O)cc2)oc2cc(O)cc(O)c12` [APIGENIN], at least 10 µM; in that of `O=c1cc(-c2ccccc2)oc2cc(O)cc(O)c12` [CHRYSIN], at least 10 µM. In the case of `O=c1c(O)c(-c2ccccc2)oc2cc(O)cc(O)c12` [GALANGIN] it was at least 10 µM; in that of `COc1ccc(/C=C/C(=O)O)cc1O` [ISOFERULIC ACID], at least 10 µM. In the case of `COc1cc(-c2oc3cc(O)cc(O)c3c(=O)c2O)ccc1O` [ISORHAMNETIN] it was at least 10 µM; in that of `O=C1C[C@@H](c2ccccc2)Oc2cc(O)cc(O)c21` [PINOCEMBRIN], at least 10 µM; in that of `O=c1c(O)c(-c2ccc(O)c(O)c2)oc2cc(O)cc(O)c12` [QUERCETIN], at least 10 µM. The compound `COc1cc(O)c2c(=O)c(O)c(-c3ccc(O)c(O)c3)oc2c1` [RHAMNETIN] had an IC50 of 7.8 µM.

A word on the IC50: it is the concentration needed to halve the response being measured.
